Data published in ChEMBL document CHEMBL1268850, “Search for antifungal compounds from the wood of durable tropical trees” (2010).
In brackets after ≈: the same amount, converted by molar mass.

Tests used:
[1] = test system: Trichophyton mentagrophytes; test: Antifungal activity against Trichophyton mentagrophytes LMGO 09 after 5 days microdilution technique; assay type: functional; settings: LMGO 09, 120 h
Summary of the method: (§1)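 Dermatophytes were maintained on potato dextrose agar and subcultured 5 days at 28 °C before testing. Microdilution followed CLSI M38-A, with extracts at 500 to 0.98 µg/mL and pure compounds at 256 to 0.5 µg/mL. Fluconazole and itraconazole were the references. Plates were incubated at 32 °C and read after 5 days. MIC is the lowest concentration preventing visible growth, in triplicate.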

Pichia kudriavzevii [2] = test: Antifungal activity against Candida krusei LMGO 174 after 5 days microdilution technique; assay type: functional; settings: LMGO 174, 120 h
Summary of the method: (§2)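 Yeasts were kept on potato dextrose agar and subcultured 2 days at 28 °C before testing. Broth microdilution followed CLSI M27-A2. Crude extracts were tested at 500 to 0.98 µg/mL and pure compounds at 256 to 0.5 µg/mL. Fluconazole (64 to 0.125 µg/mL) and itraconazole (16 to 0.031 µg/mL) served as references. Plates were incubated at 32 °C. MIC is the lowest concentration with no visible growth, in triplicate.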

[3] = test system: Trichophyton mentagrophytes; test: Antifungal activity against Trichophyton mentagrophytes LMGO 1931 after 5 days microdilution technique; assay type: functional; settings: LMGO 1931, 120 h; summary of the method: as §1
Nakaseomyces glabratus [4] = test: Antifungal activity against Candida glabrata LMGO 44 after 5 days microdilution technique; assay type: functional; settings: LMGO 44, 120 h; summary of the method: as §2
Trichophyton rubrum [5] = test: Antifungal activity against Trichophyton rubrum LMGO 06 after 5 days microdilution technique; assay type: functional; settings: LMGO 06, 120 h; summary of the method: as §1
Trichophyton rubrum [6] = test: Antifungal activity against Trichophyton rubrum LMGO 4218 after 5 days microdilution technique; assay type: functional; settings: LMGO 4218, 120 h; summary of the method: as §1
Candida parapsilosis [7] = test: Antifungal activity against Candida parapsilosis ATCC 22019 after 5 days microdilution technique; assay type: functional; settings: Lodderomyces parapsilosis, ATCC 22019, 120 h; summary of the method: as §2
Nannizzia gypsea [8] = test: Antifungal activity against Microsporum gypseum LMGO 533 after 5 days microdilution technique; assay type: functional; settings: LMGO 533, 120 h; summary of the method: as §1
Microsporum canis [9] = test: Antifungal activity against Microsporum canis LMGO 02 after 5 days microdilution technique; assay type: functional; settings: LMGO 02, 120 h; summary of the method: as §1
Candida albicans [10] = test: Antifungal activity against Candida albicans ATCC 10231 after 5 days microdilution technique; assay type: functional; settings: ATCC 10231, 120 h; summary of the method: as §2
Nannizzia gypsea [11] = test: Antifungal activity against Microsporum gypseum LMGO 10 after 5 days microdilution technique; assay type: functional; settings: LMGO 10, 120 h; summary of the method: as §1
Trichophyton rubrum [12] = test: Antifungal activity against Trichophyton rubrum LMGO 08 after 5 days microdilution technique; assay type: functional; settings: LMGO 08, 120 h; summary of the method: as §1
Candida parapsilosis [13] = test: Antifungal activity against Candida parapsilosis LMGO 05 after 2 days microdilution technique; settings: Lodderomyces parapsilosis, LMGO 05, 48 h
Microsporum canis [14] = test: Antifungal activity against Microsporum canis LMGO 22 after 5 days microdilution technique; assay type: functional; settings: LMGO 22, 120 h; summary of the method: as §1
Candida albicans [15] = test: Antifungal activity against Candida albicans LMGO 102 after 5 days microdilution technique; assay type: functional; settings: LMGO 102, 120 h; summary of the method: as §2
[16] = test system: Cryptococcus gattii species complex; test: Antifungal activity against Cryptococcus gattii LMGO L1 after 5 days microdilution technique; assay type: functional, Cryptococcus bacillisporus; settings: LMGO L1, 120 h; summary of the method: as §2
Candida parapsilosis [17] = test: Antifungal activity against Candida parapsilosis ATCC 22019 after 2 days microdilution technique; settings: Lodderomyces parapsilosis, ATCC 22019, 48 h
[18] = test system: Cryptococcus gattii species complex; test: Antifungal activity against Cryptococcus gattii LMGO L1 after 2 days microdilution technique; settings: LMGO L1, 48 h
Pichia kudriavzevii [19] = test: Antifungal activity against Candida krusei LMGO 174 after 2 days microdilution technique; settings: LMGO 174, 48 h
Candida albicans [20] = test: Antifungal activity against Candida albicans LMGO 102 after 2 days microdilution technique; settings: LMGO 102, 48 h
Candida albicans [21] = test: Antifungal activity against Candida albicans ATCC 10231 after 2 days microdilution technique; settings: ATCC 10231, 48 h
Nakaseomyces glabratus [22] = test: Antifungal activity against Candida glabrata LMGO 44 after 2 days microdilution technique; settings: LMGO 44, 48 h

Structure (SMILES) | MIC [1] [µg/mL] | MIC [3] [µg/mL] | MIC (Trichophyton rubrum [5]) [µg/mL] | MIC (Trichophyton rubrum [6]) [µg/mL] | MIC (Nannizzia gypsea [8]) [µg/mL] | MIC (Microsporum canis [9]) [µg/mL] | MIC (Nannizzia gypsea [11]) [µg/mL] | MIC (Trichophyton rubrum [12]) [µg/mL] | MIC (Candida parapsilosis [13]) [µg/mL] | MIC (Microsporum canis [14]) [µg/mL] | MIC (Candida parapsilosis [17]) [µg/mL] | MIC [18] [µg/mL] | MIC (Pichia kudriavzevii [19]) [µg/mL] | MIC (Candida albicans [20]) [µg/mL] | MIC (Candida albicans [21]) [µg/mL] | MIC (Nakaseomyces glabratus [22]) [µg/mL] | also measured
OC(Cn1cncn1)(Cn1cncn1)c1ccc(F)cc1F [FLUCONAZOLE] | 16 (≈ 52.2 µM) | 4 (≈ 13.1 µM) | 4 (≈ 13.1 µM) | 32 (≈ 104 µM) | 64 (≈ 209 µM) | > 64 | 16 (≈ 52.2 µM) | 8 (≈ 26.1 µM) | 4 (≈ 13.1 µM) | > 64 | – | – | – | – | – | – | MIC (Pichia kudriavzevii [2]): 8 µg/mL (≈ 26.1 µM); MIC (Nakaseomyces glabratus [4]): 4 µg/mL (≈ 13.1 µM); MIC (Candida parapsilosis [7]): > 64 µg/mL; MIC (Candida albicans [10]): > 64 µg/mL; MIC (Candida albicans [15]): 1 µg/mL (≈ 3.27 µM); MIC [16]: > 64 µg/mL
CCC(C)n1ncn(-c2ccc(N3CCN(c4ccc(OCC5COC(Cn6cncn6)(c6ccc(Cl)cc6Cl)O5)cc4)CC3)cc2)c1=O (centres undefined) [ITRACONAZOLE] | 0.25 (≈ 0.354 µM) | 0.5 (≈ 0.709 µM) | 0.125 (≈ 0.177 µM) | 0.5 (≈ 0.709 µM) | 0.975 (≈ 1.38 µM) | 16 (≈ 22.7 µM) | 0.25 (≈ 0.354 µM) | 0.125 (≈ 0.177 µM) | 0.25 (≈ 0.354 µM) | 16 (≈ 22.7 µM) | 0.25 (≈ 0.354 µM) | 2 (≈ 2.83 µM) | 16 (≈ 22.7 µM) | > 16 | 0.5 (≈ 0.709 µM) | 0.5 (≈ 0.709 µM) | –
C=CCCCCCCCC[C@@H]1C[C@H](C[C@@H](O)CO)C(=O)O1 [RUBRENOLIDE] | 8 (≈ 26.8 µM) | 64 (≈ 214 µM) | 8 (≈ 26.8 µM) | 16 (≈ 53.6 µM) | 256 (≈ 858 µM) | 16 (≈ 53.6 µM) | 16 (≈ 53.6 µM) | 8 (≈ 26.8 µM) | 32 (≈ 107 µM) | 128 (≈ 429 µM) | 32 (≈ 107 µM) | 256 (≈ 858 µM) | 64 (≈ 214 µM) | 16 (≈ 53.6 µM) | 64 (≈ 214 µM) | 4 (≈ 13.4 µM) | –
C#CCCCCCCCC[C@@H]1C[C@H](C[C@@H](O)CO)C(=O)O1 [RUBRYNOLIDE] | 32 (≈ 108 µM) | > 256 | 32 (≈ 108 µM) | 32 (≈ 108 µM) | 32 (≈ 108 µM) | 32 (≈ 108 µM) | 32 (≈ 108 µM) | 32 (≈ 108 µM) | 128 (≈ 432 µM) | 64 (≈ 216 µM) | 128 (≈ 432 µM) | 128 (≈ 432 µM) | 64 (≈ 216 µM) | 32 (≈ 108 µM) | 128 (≈ 432 µM) | 32 (≈ 108 µM) | –
